# Data published in ChEMBL document CHEMBL4359879, “Synthesis and evaluation of 2-carboxy indole derivatives as potent and selective anti-leukemic agents” (Eur J Med Chem, 2019).
# pEC50: −log10 of the molar value. Activity calls are given as the source filed them. The rule behind the calls is not given here.
# What was measured:
# Type in all cases: functional, cell-based
# [1] = system: HL-60; experiment: Induction of differentiation in human HL60 cells assessed as increase in CD14 positive cells at 100 nM incubated for 48 hrs by 7-AAD staining-based flow cytometric analysis
# Outline: (§1)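 Vitamin D3 at 100 nM and ATRA at 2 μM served as positive controls. Stained with APC anti-CD11b and PE anti-CD14 for 30 min at 4 °C, then 7-AAD.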
# [2] = system: RS4-11; experiment: Antiproliferative activity against human RS4:11 cells incubated for 48 hrs by MTT assay; conditions: RS4-11, 48 h
# Outline: (§2)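 Cells grown in RPMI-1640 with 10% FBS, penicillin/streptomycin, 37 °C, 5% CO2. After 48 h of exposure to a dilution series, MTT was added (0.5 mg/ml final) for 4 h. Formazan was dissolved overnight in acidic SDS (10% SDS, 0.01 mol/L HCl) and absorbance read at 570 and 620 nm. Survival was expressed relative to controls, and EC50 was fitted from dose-response curves.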
# [3] = system: CCRF-CEM; experiment: Antiproliferative activity against human CEM cells incubated for 48 hrs by MTT assay; outline: as §2
# [4] = system: HL-60; experiment: Induction of differentiation in human HL60 cells assessed as increase in CD11b positive cells at 2 uM incubated for 48 hrs by 7-AAD staining-based flow cytometric analysis; outline: as §1
SMILES,Activity [1],pEC50 [2],pEC50 [3],Activity [4]
C=C1/C(=C\C=C2/CCC[C@]3(C)[C@@H]([C@H](C)CCCC(C)(C)O)CC[C@@H]23)C[C@@H](O)C[C@@H]1O,Active,–,–,–
COC(=O)c1[nH]c2cc(C(F)(F)F)ccc2c1-c1ccc(OC)cc1,–,< 4.00,< 4.00,–
COC(=O)c1c(-c2ccc(C(F)(F)F)cc2)c2ccc(OC)cc2n1C,–,< 4.00,< 4.00,–
COC(=O)c1[nH]c2ccccc2c1-c1ccc(F)cc1,–,< 4.00,< 4.00,–
COc1ccc2c(-c3ccc(C(F)(F)F)cc3)c(C(=O)OC(C)(C)C)[nH]c2c1,–,< 4.00,< 4.00,–
COC(=O)c1[nH]c2cc(OC)ccc2c1-c1ccc(Br)cc1,–,6.70,6.48,–
COC(=O)c1[nH]c2cc(OC)ccc2c1C(C)C,–,4.09,< 4.00,–
COC(=O)c1[nH]c2cc(OC)ccc2c1C,–,< 4.00,< 4.00,–
COC(=O)c1[nH]c2cc(OC)ccc2c1-c1ccc(Cl)c(Cl)c1,–,5.42,6.24,–
COC(=O)c1[nH]c2cc(OC)ccc2c1C1CCCCC1,–,< 4.00,4.10,–
COC(=O)c1[nH]c2cc(C(F)(F)F)ccc2c1-c1ccccc1,–,< 4.00,< 4.00,–
COC(=O)c1c(-c2ccc(C(F)(F)F)cc2)c2ccc(OC)cc2n1O,–,6.52,6.41,–
COC(=O)c1[nH]c2cc(OC)ccc2c1-c1ccccc1OC,–,4.98,5.72,–
COc1ccc2c(-c3ccc(C(F)(F)F)cc3)c(C(=O)N[C@@H](Cc3ccccc3)C(=O)O)[nH]c2c1,–,4.37,4.28,–
COC(=O)c1[nH]c2cc(OC)ccc2c1-c1ccc(F)cc1,–,4.07,5.00,–
COC(=O)c1[nH]c2cc(OC)ccc2c1CC(C)C,–,4.42,4.78,–

SMILES,Activity [1],pEC50 [2],pEC50 [3],Activity [4]
COc1ccc2c(-c3ccc(C(F)(F)F)cc3)c(C(=O)N3CCOCC3)[nH]c2c1,–,4.32,4.53,–
COC(=O)c1[nH]c2ccccc2c1-c1ccc(OC)cc1,–,< 4.00,< 4.00,–
COC(=O)c1[nH]c2cc(OC)ccc2c1Cc1ccccc1,–,4.21,5.06,–
CC1=C(/C=C/C(C)=C/C=C/C(C)=C/C(=O)O)C(C)(C)CCC1,–,–,–,Active
COC(=O)c1[nH]c2ccc(OC)cc2c1-c1ccc(C(F)(F)F)cc1,–,< 4.00,< 4.00,–
COC(=O)c1[nH]c2cc(O)ccc2c1-c1ccc(C(F)(F)F)cc1,–,4.99,5.00,–
CCOC(=O)c1[nH]c2cc(OC)ccc2c1-c1ccc(C(F)(F)F)cc1,–,< 4.00,< 4.00,–
COC(=O)Cc1c(C(=O)OC)[nH]c2cc(OC)ccc12,–,< 4.00,< 4.00,–
COC(=O)c1[nH]c2ccccc2c1-c1ccccc1,–,4.02,4.45,–
COC(=O)c1[nH]c2cc(OC)ccc2c1C(=O)OC,–,< 4.00,< 4.00,–
CCc1c(C(=O)OC)[nH]c2cc(OC)ccc12,–,< 4.00,< 4.00,–
COC(=O)c1[nH]c2ccccc2c1-c1ccc(C(F)(F)F)cc1,–,< 4.00,< 4.00,–
COC(=O)c1[nH]c2cc(C(F)(F)F)ccc2c1-c1ccc(C(F)(F)F)cc1,–,< 4.00,< 4.00,–
COc1ccc2c(-c3ccc(C(F)(F)F)cc3)c(C(=O)O)[nH]c2c1,–,4.61,4.70,–
COC(=O)c1c(-c2ccc(C(F)(F)F)cc2)c2ccc(OC)cc2n1Cc1ccccc1,–,< 4.00,< 4.00,–
